The subject of data set [1] is HT-22. Put plainly: Neuroprotective activity against glutamate-induced excitotoxicity in mouse HT-22 cells assessed as cell viability at 0.1 uM preincubated for 4 hrs followed by glutamate treatment for 24 hrs by CCK8 assay (reference value: 30.31 +/- 2.02 %). The class given is functional. The note with it: time 28 hrs, read-out: Activity. (In general: Tetrazolium dyes change colour on reduction, which living cells bring about.)

Data set [2] concerns PC-12. In words: Neuroprotective activity against glutamate-induced excitotoxicity in rat PC12 cells assessed as cell viability at 10 uM preincubated for 4 hrs followed by glutamate treatment for 24 hrs by CCK8 assay (reference value: 43.75 +/- 2.04 %). The class given is functional. The note with it: time 28 hrs, read-out: Activity.
Data set [3] can be described thus: Cytotoxicity against rat PC12 cells assessed as cell viability at 10 uM incubated for 4 hrs by CCK8 assay relative to control. The note with it: read-out: Activity. The class given is toxicity, cell-based, PC-12.
Data set [4] relates to HT-22. In words: Neuroprotective activity against glutamate-induced excitotoxicity in mouse HT-22 cells assessed as cell viability at 10 uM preincubated for 4 hrs followed by glutamate treatment for 24 hrs by CCK8 assay (reference value: 34.80 +/- 4.02 %). The class given is functional. To be noted: time 28 hrs, read-out: Activity.
Data set [5] deals with PC-12. In words: Neuroprotective activity against glutamate-induced excitotoxicity in rat PC12 cells assessed as cell viability at 0.1 uM preincubated for 4 hrs followed by glutamate treatment for 24 hrs by CCK8 assay (reference value: 44.89 +/- 2.08 %). The note with it: time 28 hrs, read-out: Activity. The class given is functional.
Data set [6] concerns the target T1, Glutamate NMDA receptor; GRIN1/GRIN2B (Homo sapiens) (UniProt Q05586+Q13224). Put plainly: Positive allosteric modulation of GluN1/N2B (unknown origin) transfected in HEK293 cells assessed as potentiation of Glu/Gly-induced calcium influx by Cal-520 AM dye based assay. The class given is cell-based. An outline of the steps:
(§1)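 HEK293 cells were co-transfected 1:1 with GluN1 plus GluN2A or GluN2B at 90% confluence and seeded 40 000/well on poly-D-lysine plates overnight. Cells were loaded with Cal-520 AM for 1.5 h at 37 °C, and compounds were tested at 10 μM. Responses to Glu (2 mM)/Gly (100 μM) were recorded in HEPES-buffered Tyrode's (pH 7.2) at Ex 485/Em 515 nm every 1.6 s, expressed as area under the FMAX/F0 curve.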

Data set [7] has as its system HT-22. Put plainly: Neuroprotective activity against glutamate-induced excitotoxicity in mouse HT-22 cells assessed as cell viability at 1 uM preincubated for 4 hrs followed by glutamate treatment for 24 hrs by CCK8 assay (reference value: 35.56 +/- 2.12 %). The class given is functional. The note with it: time 28 hrs, read-out: Activity.
In data set [8] the test system is PC-12. In words: Neuroprotective activity against glutamate-induced excitotoxicity in rat PC12 cells assessed as cell viability at 1 uM preincubated for 4 hrs followed by glutamate treatment for 24 hrs by CCK8 assay (reference value: 43.19 +/- 2.98 %). The class given is functional. To be noted: time 28 hrs, read-out: Activity.
The subject of data set [9] is Mus musculus. In words: Neuroprotective activity against tMCAO-reperfusion induced nerve injury in C57BL/6 mouse model assessed as recovery of neurological deficit score at 5 to 10 mg/kg, ip measured after 22 hrs. The class given is functional, organism-based. The note with it: dose 5-10 mg/kg. The method in brief: (§2)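 Male C57BL/6 mice (6–8 weeks, 18–22 g) were randomized and given 1, 5 or 10 mg/kg i.p. in 5% DMSO, 20% PEG300, 5% Tween-80 in saline. Under isoflurane, the left MCA was occluded with a nylon monofilament for 1.5 h, then reperfused, with body temperature held at 37 °C. Neurological scores were taken after tMCAO. n=6, mean ± SD, one-way ANOVA with Dunnett's test vs vehicle.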

In data set [10] the target is Glutamate NMDA receptor; GRIN1/GRIN2A/GRIN2B (Homo sapiens) (UniProt Q05586+Q12879+Q13224). In words: Positive allosteric modulation of GluN1/N2A/N2B (unknown origin) transfected in HEK293 cells assessed as potentiation of Glu/Gly-induced calcium influx by Cal-520 AM dye based assay. The class given is cell-based.
The target of data set [11] is Glutamate NMDA receptor; GRIN1/GRIN2A (Homo sapiens) (UniProt Q05586+Q12879). In words: Positive allosteric modulation of GluN1/N2A (unknown origin) transfected in HEK293 cells assessed as potentiation of Glu/Gly-induced calcium influx by Cal-520 AM dye based assay. The class given is cell-based. The note with it: filed as positive allosteric modulator. An outline of the steps:
as §1

In data set [12] the test system is Mus musculus. In words: Neuroprotective activity against tMCAO-reperfusion induced nerve injury in C57BL/6 mouse model assessed as reduction in volume of ischemia cerebral infarction at 10 mg/kg, ip measured after 22 hrs by TTC staining based analysis relative to control. On the set-up: scale not given: the % may be the effect or the level left. The class given is functional.

Data set [13] has as its system Mus musculus. Put plainly: Neuroprotective activity against tMCAO-reperfusion induced nerve injury in C57BL/6 mouse model assessed as reduction in volume of ischemia cerebral infarction at 10 mg/kg, ip measured after 22 hrs by TTC staining based analysis (reference value: 130.60 +/- 9.93 mm3). The class given is functional.
Data set [14] relates to Mus musculus. In words: Neuroprotective activity against tMCAO-reperfusion induced nerve injury in C57BL/6 mouse model assessed as reduction in volume of ischemia cerebral infarction at 5 mg/kg, ip measured after 22 hrs by TTC staining based analysis relative to control. The class given is functional. On the set-up: scale not given: the % may be the effect or the level left.

Data set [15] has as its system Mus musculus. Put plainly: Neuroprotective activity against tMCAO-reperfusion induced nerve injury in C57BL/6 mouse model assessed as reduction in volume of ischemia cerebral infarction at 5 mg/kg, ip measured after 22 hrs by TTC staining based analysis (reference value: 130.60 +/- 9.93 mm3). The class given is functional.
For data set [16], the target named is T1, Glutamate NMDA receptor; GRIN1/GRIN2B (Homo sapiens). In words: […] of GluN1/N2B (unknown origin) transfected in HEK293 cells assessed as potentiation of Glu/Gly-induced calcium influx by Cal-520 AM dye based assay. The class given is cell-based. The note with it: […]. An outline of the steps: as §1

Data set [17] deals with Mus musculus. Put plainly: Neuroprotective activity against tMCAO-reperfusion induced nerve injury in C57BL/6 mouse model assessed as recovery of neurological deficit score at 10 mg/kg, ip measured after 22 hrs. The class given is functional, organism-based. An outline of the steps:
as §2

Structures are written as SMILES. Active and inactive are the calls of the source. No cut-off for these calls is given here.

Take `COc1cc(/C=C/C(=O)NCC(O)c2ccc(O)cc2)ccc1O` (configuration not stated): the viability at 0.1 µM is 42.7% in data set [1] and 64.2% in data set [5]. In addition, the viability at 10 µM in data set [2] came to 62.8%; in data set [4], 39.6%. For the same molecule, in data set [3], the viability at 4 h, 10 µM was 96.6%. Further, the outcome in data set [6] was inactive. Moreover, the viability at 1 µM worked out at 77.6% in data set [7] and 66.5% in data set [8].
As for `COc1cc(OC/C=C(\C)CCC=C(C)C)c2ccc(=O)oc2c1`, the viability at 0.1 µM in data set [1] was found to be 34.9%; in [5], 67.4%. Further, the values for the viability at 10 µM in data set [2] and in [4] were 70.1% and 41.4%, respectively. Further, the viability at 4 h, 10 µM in [3] was 74.7%. Moreover, in data set [6], the outcome was inactive. Also, the viability at 1 µM in [7] and in data set [8] was 69% throughout.
Turning to `COc1ccc(C(O)CNC(=O)/C=C/c2ccccc2)cc1` (configuration not stated), in [9], the outcome was Active. The result in [10] and in data set [6] was inactive. In addition, the Activity entry in [11] is “Dose-Dependent Effect”; in data set [12], 42.7%; in [13], 74.83 mm3; in [14], 30.68%; in [15], 90.53 mm3.
In the case of `C=CCc1ccc(O)c(-c2ccc(O)c(CC=C)c2)c1`, the outcome in [16] was Active. Also, the result in data set [6] was inactive.
For `CC(C)=CCC/C(C)=C/COc1c2ccoc2cc2oc(=O)ccc12`, in data set [6], the result was inactive.
The same measure, in the same setting: with `CC(C)=CCC/C(C)=C/COc1ccc2ccc(=O)oc2c1` the entry was “inactive”; with `CC(Cc1ccc(O)c(O)c1)C(C)Cc1ccc(O)c(O)c1` (configuration not stated), “inactive”.
Still for that read-out and setting: the value for `CCCCCCC/C=C/C(=O)CCc1ccc(O)c(OC)c1` was “inactive”.
Same read-out and setting: with `CCN(CC)CCCC(C)Nc1ccnc2cc(Cl)ccc12` (configuration not stated) the entry was “inactive”; with `COc1cc(/C=C/C(=O)NCCc2ccc(O)cc2)cc(OC)c1O`, “inactive”.
As for `COc1cc(/C=C/C(=O)NCCc2ccc(O)cc2)ccc1O`, in [6], the outcome was inactive.
Still for that read-out and setting: the value for `COc1cc(C(=O)OCCCCNC(=N)N)cc(OC)c1O` was “inactive”.
The same measure, in the same setting: the value for `C[C@H](CCc1ccc(O)cc1)NCCc1ccc(O)c(O)c1` was “inactive”; that for `O=C(/C=C/c1ccc(O)c(O)c1)OC(Cc1ccc(O)c(O)c1)C(=O)O` (configuration not stated) was “inactive”; that for `O=C(CCCCc1ccc2c(c1)OCO2)N1CCCCC1` was “inactive”.
Same read-out and setting: with `O=C(CCc1ccccc1)C[C@@H](O)/C=C/c1ccccc1` the entry was “inactive”.
Turning to `C=CCN1C[C@H](C(=O)N(CCCN(C)C)C(=O)NCC)C[C@@H]2c3cccc4[nH]cc(c34)C[C@H]21` [CABERGOLINE], the viability at 0.1 µM in data set [1] amounted to 37.7%; in data set [5], 63.9%. For the same molecule, the results for the viability at 10 µM in [2] and in data set [4] were 87.5% and 37.4%, respectively. For the same molecule, in data set [3], the viability at 4 h, 10 µM amounted to 94.8%. Further, the result in [6] was inactive. Also, the viability at 1 µM in [7] was determined as 73.8%; in data set [8], 68.2%.
For `COc1cc(CNC(=O)CCCCCCC(C)C)ccc1O` [DIHYDROCAPSAICIN], the results for the viability at 0.1 µM in data set [1] and in data set [5] were 32.6% and 66.1%, respectively. The figures for the viability at 10 µM in data set [2] and in [4] were 102% and 43.3%, respectively. In addition, the viability at 4 h, 10 µM in [3] amounted to 104%. Moreover, the result in data set [6] was inactive. Moreover, the viability at 1 µM worked out at 95.4% in [7] and 76.1% in data set [8].
Consider `CC1=NN(c2ccccc2)C(=O)C1` [EDARAVONE], for which, in data set [17], the outcome was Active. The Activity in data set [13] worked out at 68.04 mm3.
For `COc1cc(CCC(=O)CC(O)CCc2ccc(O)c(OC)c2)ccc1O` (configuration not stated) [HEXAHYDROCURCUMIN], the viability at 0.1 µM in data set [1] was determined as 41.4%; in data set [5], 66%. The viability at 10 µM in [2] was 66.5%; in data set [4], 42.9%. In addition, the outcome in data set [11] was Active. In addition, in [3], the viability at 4 h, 10 µM was 73.3%. For the same molecule, the result in data set [6] was inactive. Also, the viability at 1 µM in data set [7] stood at 103%; in data set [8] it was 52.4%.
For the molecule `COC(=O)[C@@H](Cc1ccc(O)c(O)c1)OC(=O)/C=C/c1ccc(O)c(O)c1` [METHYL ROSMARINATE], the values for the viability at 0.1 µM in [1] and in [5] were 46.3% and 74.1%, respectively. The viability at 10 µM in data set [2] worked out at 53.6%; in data set [4], 25.6%. Moreover, in data set [3], the viability at 4 h, 10 µM came out at 69.6%. For the same molecule, in data set [6], the result was inactive. For the same molecule, the viability at 1 µM in data set [7] amounted to 80.4%; in data set [8] it was 75.2%.
Turning to `O=C(/C=C/C=C/c1ccc2c(c1)OCO2)N1CCCCC1` [PIPERINE], the viability at 0.1 µM in data set [1] came out at 36.5%; in data set [5] it was 66.2%. Further, the viability at 10 µM in [2] was 35.2%; in data set [4], 24.5%. Moreover, the viability at 4 h, 10 µM in data set [3] came out at 98.3%. Besides, the result in [6] was inactive. Besides, the viability at 1 µM stood at 87.8% in data set [7] and 57.3% in data set [8].
Take `COCCCOc1ccnc(C[S+]([O-])c2nc3ccccc3[nH]2)c1C` (configuration not stated) [RABEPRAZOLE]: the viability at 0.1 µM is 39.9% in data set [1] and 64.7% in data set [5]. In addition, the viability at 10 µM stood at 60.9% in data set [2] and 16% in [4]. Further, in data set [3], the viability at 4 h, 10 µM amounted to 93.2%. In data set [6], the outcome was inactive. For the same molecule, the viability at 1 µM in data set [7] was 76.5%; in [8], 66.7%.
As for `N[C@@H](CC(=O)N1CCn2c(nnc2C(F)(F)F)C1)Cc1cc(F)c(F)cc1F` [SITAGLIPTIN], the viability at 0.1 µM in data set [1] is 24.8%; in [5], 62.6%. Moreover, the values for the viability at 10 µM in data set [2] and in data set [4] were 77.8% and 52.4%, respectively. For the same molecule, the viability at 4 h, 10 µM in [3] came to 95.5%. The outcome in data set [6] was inactive. In addition, the figures for the viability at 1 µM in data set [7] and in data set [8] were 71% and 69.5%, respectively.

The values are drawn from ChEMBL document CHEMBL5385965, “Discovery of novel positive allosteric modulators targeting GluN1/2A NMDARs as anti-stroke therapeutic agents” (RSC Med Chem, 2024).
